Data from paper PMC2963086 (Analytical biochemistry, 2010).
“And” between values parts separate entries of the source, which are not always exact repeats. Identical values can stand only once. Like-named read-outs stand apart in the source and are kept apart here.

Legend:
[1] = molecular target: T1, Malate dehydrogenase (MDH) (Sus scrofa, UniProt P00346); assay: Enzymatic reaction assay, competitive inhibition, initial rates; format: biochemical, Porcine heart mitochondria (sus scrofa)
T1 sequence (P00346 25-338): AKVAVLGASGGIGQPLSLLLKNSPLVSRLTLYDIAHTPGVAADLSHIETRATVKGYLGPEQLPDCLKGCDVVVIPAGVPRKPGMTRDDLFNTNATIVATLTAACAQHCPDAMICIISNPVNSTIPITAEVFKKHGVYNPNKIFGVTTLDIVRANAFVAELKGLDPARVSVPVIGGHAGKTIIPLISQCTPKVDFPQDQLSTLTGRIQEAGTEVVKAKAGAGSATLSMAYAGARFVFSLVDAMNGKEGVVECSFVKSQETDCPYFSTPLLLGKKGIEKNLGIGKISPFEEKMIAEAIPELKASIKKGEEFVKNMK

[2] = molecular target: T2, Formate dehydrogenase (FDH) (Candida boidinii, UniProt O13437); conditions: native NAD^+, cited from earlier work
T2 sequence (O13437 1-364): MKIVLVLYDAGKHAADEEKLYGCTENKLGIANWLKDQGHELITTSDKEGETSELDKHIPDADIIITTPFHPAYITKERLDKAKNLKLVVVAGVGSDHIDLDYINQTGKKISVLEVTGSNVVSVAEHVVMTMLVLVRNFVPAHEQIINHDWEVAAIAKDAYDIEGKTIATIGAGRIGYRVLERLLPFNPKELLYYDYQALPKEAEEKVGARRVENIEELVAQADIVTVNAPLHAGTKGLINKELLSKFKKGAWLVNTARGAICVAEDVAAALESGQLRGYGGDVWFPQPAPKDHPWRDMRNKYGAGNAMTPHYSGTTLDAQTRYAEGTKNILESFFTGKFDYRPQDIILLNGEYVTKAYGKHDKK

[3] = molecular target: T1, Malate dehydrogenase (MDH); conditions: native NAD^+, 37; cited from earlier work
[4] = tested on: Glucose dehydrogenase (GDH); conditions: native NAD^+; cited from earlier work
[5] = tested on: formate dehydrogenase (FDH); conditions: azide anion with FDH; cited from earlier work
[6] = molecular target: T2, Formate dehydrogenase (FDH); assay: ITC binding of azo-NAD^+ to formate dehydrogenase; conditions: Kd (Binary), FDH binary complex, pH 7.5
Procedure, shortened: (§1)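 Isothermal titration calorimetry at pH 7.5 with commercial enzymes: Candida boidinii FDH and porcine heart mitochondrial MDH. Titrations of azo-NAD+ with enzyme; for the MDH ternary complex, malate is present. Heats of dilution subtracted from raw heats. Integrated heats fitted to a single-site binding model to give Kd.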

[7] = molecular target: T1, Malate dehydrogenase (MDH); assay: ITC binding of azo-NAD^+ to malate dehydrogenase; format: Porcine heart mitochondria (sus scrofa); conditions: pH 7.5
Procedure, shortened: as §1

[8] = molecular target: Glucose dehydrogenase (GDH); assay: Fluorescence titration; format: binding, Bacillus megaterium; conditions: read-out: Kd (Binary); GDH binary complex; fluorescence experiments; pH 7.5
[9] = molecular target: T2, Formate dehydrogenase (FDH); assay: Enzymatic reaction assay, initial rates; format: biochemical
[10] = tested on: Glucose dehydrogenase (GDH); assay: Enzymatic reaction assay, initial rates; format: biochemical, Bacillus megaterium
Procedure, shortened: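 Commercial Bacillus megaterium GDH in a 1 mL UV cuvette with 0.1 M phosphate buffer, pH 7.5, and azo-NAD+ as coenzyme. Initial rates taken over 2 min from the absorbance rise at 340 nm (azo-NADH). Km and kcat obtained by fitting rates against azo-NAD+ concentration to the Michaelis–Menten equation, with Vmax = [E]·kcat.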

[11] = Stability in phosphate buffer by UV absorbance ratio 260/303 nm; format: physicochemical; conditions: phosphate buffer pH 7.5, 24 hrs, 25 °C
[12] = Solubility of the solid analog; format: physicochemical; conditions: phosphate buffer and methanol at room temperature
[13] = substrate: [N-]=[N+]=Nc1ccc[n+]([C@@H]2O[C@H](COP(=O)([O-])OP(=O)(O)OC[C@H]3O[C@@H](n4cnc5c(N)ncnc54)[C@H](O)[C@@H]3O)[C@@H](O)[C@H]2O)c1; assay: Enzymatic reaction assay, initial rates; format: biochemical, Candida boidinii; conditions: other: FDH, azo-NAD^+ as substrate, 0.1 M phosphate buffer pH 7.5
[14] = azo-NAD^+ as substrate, 0.1 M phosphate buffer pH 7.5

NC(=O)c1ccc[n+]([C@@H]2O[C@H](COP(=O)([O-])OP(=O)(O)OC[C@H]3O[C@@H](n4cnc5c(N)ncnc54)[C@H](O)[C@@H]3O)[C@@H](O)[C@H]2O)c1 [NAD^+, nicotinamide adenine dinucleotide]
kcat ([1]; MDH, native NAD^+, no reference given): 45 s⁻¹ | kcat (turnover number) ([2]; Candida Boidinii FDH): 3.7 s^−1 and 3.7 ^c s^−1 | Km ([2]; FDH): 90 µM | Km [3]: 140 µM | Km [4]: 370 µM | kcat [4]: 390 ^d s^−1

[N-]=[N+]=[N-] [azide anion]
binding constant [5]: nanomolar

[N-]=[N+]=Nc1ccc[n+]([C@@H]2O[C@H](COP(=O)([O-])OP(=O)(O)OC[C@H]3O[C@@H](n4cnc5c(N)ncnc54)[C@H](O)[C@@H]3O)[C@@H](O)[C@H]2O)c1 [azo-NAD^+]
Kd [6]: 63 µM | Kd ([7]; Kd (Binary), MDH binary complex): 152 µM | Kd ([7]; Kd (Ternary), MDH ternary complex with substrate malate): 70 µM | Kd [8]: 300 µM | behaviour as substrate or inhibitor [9]: substrate | Ki [1]: 83 µM | behaviour as substrate or inhibitor ([1]; MDH): competitive inhibitor | behaviour as substrate or inhibitor [10]: substrate | Km [10, 14]: 72 µM | kcat [10, 14]: 344 s⁻¹ | stability (ratio of UV absorbance 260 nm/303 nm unchanged) [11]: stable | solubility [12]: soluble

B1: Formate dehydrogenase (FDH) ([Candida] boidinii) (protein)
chain: MKIVLVLYDAGKHAADEEKLYGCTENKLGIANWLKDQGHELITTSDKEGETSELDKHIPDADIIITTPFHPAYITKERLDKAKNLKLVVVAGVGSDHIDLDYINQTGKKISVLEVTGSNVVSVAEHVVMTMLVLVRNFVPAHEQIINHDWEVAAIAKDAYDIEGKTIATIGAGRIGYRVLERLLPFNPKELLYYDYQALPKEAEEKVGARRVENIEELVAQADIVTVNAPLHAGTKGLINKELLSKFKKGAWLVNTARGAICVAEDVAAALESGQLRGYGGDVWFPQPAPKDHPWRDMRNKYGAGNAMTPHYSGTTLDAQTRYAEGTKNILESFFTGKFDYRPQDIILLNGEYVTKAYGKHDKK
Km [13]: 378 µM | kcat [13]: 7.5 s⁻¹
